Data set [1] has as its target Melatonin receptor type 1A (Homo sapiens, UniProt P48039). Put plainly: Agonist activity at human MT1 receptor expressed in HEK293 cells at 1 mM after 24 hrs by Fluo-8 dye-based calcium assay relative to control. Type of data set: functional, cell-based. The method, boiled down:
(§1)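 Fluo-8 calcium assay in HEK293 cells stably expressing human MT1 or MT2, seeded 4×10^4/well and incubated 24 h. Compounds tested at 1.00 mM, agomelatine positive control at 3.33 µM; fluorescence at ex 485/em 525 nm. Agonism expressed as mean ± SD, n = 3.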

In data set [2] the target is T1, Melatonin receptor type 1B (Homo sapiens) (UniProt P49286).
T1 sequence (whole entry): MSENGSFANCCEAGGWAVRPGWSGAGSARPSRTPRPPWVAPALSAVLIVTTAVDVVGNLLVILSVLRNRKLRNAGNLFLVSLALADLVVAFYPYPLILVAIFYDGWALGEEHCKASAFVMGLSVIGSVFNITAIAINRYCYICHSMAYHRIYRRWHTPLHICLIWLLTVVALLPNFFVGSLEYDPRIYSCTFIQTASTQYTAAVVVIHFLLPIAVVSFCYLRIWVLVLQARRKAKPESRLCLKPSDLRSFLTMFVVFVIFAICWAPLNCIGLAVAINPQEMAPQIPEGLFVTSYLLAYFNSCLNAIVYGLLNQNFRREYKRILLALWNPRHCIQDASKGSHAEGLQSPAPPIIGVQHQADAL
The data set can be described thus: Agonist activity at human MT2 receptor expressed in HEK293 cells at 1 mM after 24 hrs by Fluo-8 dye-based calcium assay relative to control. The data set is classed as functional, cell-based. In short, it runs like this:
as §1

Data set [3] is described as follows: Retention time of the compound by UPLC-IT-TOF-MS analysis. Type of data set: physicochemical. The method, boiled down:
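Retention on C18 column (100 × 2.1 mm, 1.8 µm) at 30 °C; mobile phase A 0.05% formic acid in water, B 0.05% formic acid in acetonitrile, 0.2 mL/min, linear 5–100% B over 0–18.0 min; IT-TOF-MS detection in positive and negative modes.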

A short description of data set [4]: Drug level in Sprague-Dawley rat urine treated with Magnolol-4'-O-beta-D-glucopyranoside at 100 mg/kg, po by UPLC-IT-TOF-MS analysis. The data set is classed as ADME, organism-based. As to conditions: in vivo. The method, boiled down:
(§2)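 Rats (n = 6) housed in metabolic cages received 100.0 mg/kg orally; controls received 0.5% CMC-Na. Plasma, urine and faeces were collected and analyzed by LC-IT-TOF-MS on a C18 column at 30 °C. Gradient 5–100% acetonitrile with 0.05% formic acid over 18 min at 0.2 mL/min; positive and negative ion MS/MS.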

Data set [5] can be described thus: Drug level in Sprague-Dawley rat feces treated with Magnolol-4'-O-beta-D-glucopyranoside at 100 mg/kg, po by UPLC-IT-TOF-MS analysis. As to conditions: in vivo. Type of data set: ADME, organism-based. The method, boiled down: as §2
The target in data set [6] is T1, Melatonin receptor type 1B (Homo sapiens). Put plainly: Potency index, ratio of compound effect to magnolol effect for human MT2 receptor. The data set is classed as functional.

Chain of Melatonin receptor type 1A (P48039 whole entry): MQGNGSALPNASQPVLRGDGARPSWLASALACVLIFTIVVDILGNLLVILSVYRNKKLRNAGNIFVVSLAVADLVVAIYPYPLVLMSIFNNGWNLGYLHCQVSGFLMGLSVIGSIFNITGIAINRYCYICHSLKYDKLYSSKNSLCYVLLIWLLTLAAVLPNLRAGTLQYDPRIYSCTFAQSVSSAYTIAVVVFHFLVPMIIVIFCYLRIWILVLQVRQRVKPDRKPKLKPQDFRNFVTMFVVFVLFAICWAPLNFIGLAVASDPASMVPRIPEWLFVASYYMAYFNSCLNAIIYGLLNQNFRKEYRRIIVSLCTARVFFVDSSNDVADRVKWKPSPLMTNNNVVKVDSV

As to `C=CCc1ccc(O)c(-c2cc(CC=C)ccc2O[C@@H]2O[C@H](COC(C)=O)[C@@H](OC(C)=O)[C@H](OC(C)=O)[C@H]2O)c1`, the Activity in data set [1] turned out to be 11%; in data set [2], 19.1%.

Regarding `C=CC(=O)c1ccc(O[C@@H]2O[C@H](C(=O)O)[C@@H](O)[C@H](O)[C@H]2O)c(-c2cc(C(O)C=C)ccc2O)c1` (some centres undefined), the Retention_time in data set [3] is on record as 9.47 min. The Drug metabolism result in data set [4] is “Metabolite_Detected”.

On to `C=CCc1ccc(O)c(-c2cc(C(O)C=C)ccc2O[C@@H]2O[C@H](CO)[C@@H](O)[C@H](O)[C@H]2O)c1` (some centres undefined), for which the Retention_time in data set [3] was 9.15 min. In addition, the Drug metabolism entry in data set [4] is listed as “Metabolite_Detected”.

Compound `C=CCc1ccc(OC)c(-c2cc(CC=C)ccc2O[C@@H]2O[C@H](C(=O)O)[C@@H](O)[C@H](O)[C@H]2O)c1` displayed a Retention_time in data set [3] of 12.4 min. Besides, in data set [4], the Drug metabolism entry was “Metabolite_Detected”.

In data set [3], `C=CC(O)c1ccc(O[C@@H]2O[C@H](C(=O)O)[C@@H](O)[C@H](O)[C@H]2O)c(-c2cc(CC(C)O)ccc2OC)c1` (some centres undefined) had a Retention_time of 8.7 min. Moreover, the Drug metabolism entry in data set [4] is on record as “Metabolite_Detected”.

As to `C=CCc1ccc(O)c(-c2cc(CC=C)ccc2O)c1` [MAGNOLOL], the Activity stood at 40.2% in data set [1] and 20% in data set [2]. This compound also registered a Retention_time in data set [3] of 14.33 min. Also, the Drug metabolism result in data set [4] and in data set [5] was “Metabolite_Detected” each time.

Turning to `C=CCc1ccc(O)c(-c2cc(CC=C)ccc2OC(=O)c2ccccc2)c1`, the figures for the Activity in data set [1] and in data set [2] were -6.5% and -0.04%, respectively.

For `C=CCc1ccc(OC(=O)C=C)c(-c2cc(CC=C)ccc2OC(=O)C=C)c1`, the Activity in data set [1] was 0.04%; in data set [2], 4.57%.

`C=CCc1ccc(OC(=O)/C=C/c2ccccc2)c(-c2cc(CC=C)ccc2OC(=O)/C=C/c2ccccc2)c1`: the Activity amounted to 28.3% in data set [1] and 3.34% in data set [2].

As for `Oc1ccc(CC2CO2)cc1-c1cc(CC2CO2)ccc1O` (centres undefined), the Activity is 2.18% in data set [1] and -3.39% in data set [2].

As to `C=CCc1ccc(O)c(-c2cc(CC3CO3)ccc2O)c1` (centres undefined), the Activity is 53.8% in data set [1] and -3.08% in data set [2].

In the case of `C=CCc1ccc(O)c(-c2cc(CC=C)ccc2OS(=O)(=O)O)c1`, the Retention_time in data set [3] is 11.49 min. The Drug metabolism result in data set [5] is given as “Metabolite_Detected”.

Regarding `C=CCc1ccc(OC(=O)CCCCl)c(-c2cc(CC=C)ccc2OC(=O)CCCCl)c1`, the Activity in data set [1] amounted to 8.14%; in data set [2], 2.11%.

Regarding `C=CCc1ccc(O[C@@H]2O[C@H](C(=O)O)[C@@H](O)[C@H](O)[C@H]2O)c(-c2cc(CC=C)ccc2O[C@@H]2O[C@H](CO)[C@@H](O)[C@H](O)[C@H]2O)c1`, the Retention_time in data set [3] came out at 9.94 min. Also, the Drug metabolism result in data set [4] and in data set [5] was “Metabolite_Detected” in each case.

`C=CCc1ccc(O)c(-c2cc(CC=C)ccc2OC(C)=O)c1`: the Activity in data set [1] came out at 91.4%; in data set [2], 77.6%.

For the compound `C=CC(=O)c1ccc(O)c(-c2cc(C(=O)CC)ccc2OS(=O)(=O)O)c1`, the Retention_time in data set [3] came out at 9.05 min. Also, the Drug metabolism entry in data set [4] was “Metabolite_Detected”.

On to `C=CCc1ccc(O[C@@H]2O[C@H](CO)[C@@H](O)[C@H](O)[C@H]2O)c(-c2cc(CC=C)ccc2O[C@@H]2O[C@H](CO)[C@@H](O)[C@H](O)[C@H]2O)c1`, for which the Activity in data set [1] was determined as 2.97%; in data set [2] it was 10.8%. Also, the Retention_time in data set [3] was 10.63 min. In addition, the Drug metabolism result in data set [4] and in data set [5] was “Metabolite_Detected” each time.

In the case of `C=CCc1ccc(OC(=O)/C=C/c2cccc(F)c2)c(-c2cc(CC=C)ccc2O[C@@H]2O[C@H](CO)[C@@H](O)[C@H](O)[C@H]2O)c1`, the Activity in data set [1] was 5.3%; in data set [2] it was -10.5%.

Take `C=CCc1ccc(O)c(-c2cc(C(=O)C=C)ccc2O[C@@H]2O[C@H](CO)[C@@H](O)[C@H](O)[C@H]2O)c1`: the Retention_time in data set [3] is 10.59 min. For the same compound, the Drug metabolism entry in data set [4] is “Metabolite_Detected”.

On to `C=CCc1ccc(O)c(-c2cc(CC=C)ccc2OC(=O)c2ccc(N)cc2)c1`, for which the Activity in data set [1] was -1.55%; in data set [2] it was 5.17%.

On to `C=CCc1ccc(O[C@@H]2O[C@H](COC(C)=O)[C@@H](OC(C)=O)[C@H](OC(C)=O)[C@H]2OC(C)=O)c(-c2cc(CC=C)ccc2O[C@@H]2O[C@H](COC(C)=O)[C@@H](OC(C)=O)[C@H](OC(C)=O)[C@H]2OC(C)=O)c1`, for which the Activity in data set [1] is 7.09%; in data set [2], 0.04%.

Consider `C=CCc1ccc(O)c(-c2cc(CC=C)ccc2OC(=O)CCCl)c1`, for which the Activity in data set [1] amounted to 21%; in data set [2], 30.1%.

Compound `C=CC(O)c1ccc(O)c(-c2cc(C(O)C=C)ccc2O)c1` (centres undefined) had a Retention_time in data set [3] of 11.06 min. Moreover, the Drug metabolism entry in data set [4] and in data set [5] was “Metabolite_Detected” in each case.

For `C=CCc1ccc(O)c(-c2cc(CC=C)ccc2OC(=O)CCCCl)c1`, the Activity in data set [1] turned out to be 32%; in data set [2], 69.7%. The Ratio in data set [6] was in the range of 3.5 to 4.5.

Regarding `C=CC(O)c1ccc(O[C@@H]2O[C@H](C(=O)O)[C@@H](O)[C@H](O)[C@H]2O)c(-c2cc(C(O)CC)ccc2O[C@@H]2O[C@H](CO)[C@@H](O)[C@H](O)[C@H]2O)c1` (some centres undefined), in data set [3], the Retention_time turned out to be 6.75 min. Also, the Drug metabolism entry in data set [4] and in data set [5] was “Metabolite_Detected” throughout.

Regarding `C=CCc1ccc(OS(=O)(=O)O)c(-c2cc(C(O)C=C)ccc2O[C@@H]2O[C@H](CO)[C@@H](O)[C@H](O)[C@H]2O)c1` (some centres undefined), in data set [3], the Retention_time is recorded as 9.24 min. Moreover, the Drug metabolism entry in data set [5] was “Metabolite_Detected”.

In the case of `C=CCc1ccc(O[C@@H]2O[C@H](CO)[C@@H](O)[C@H](O)[C@H]2O)c(-c2cc(C(O)C=C)ccc2O[C@@H]2O[C@H](C(=O)O)[C@@H](O)[C@H](O)[C@H]2O)c1` (some centres undefined), the Retention_time in data set [3] is 7.79 min. Further, the Drug metabolism result in data set [4] and in data set [5] was “Metabolite_Detected” throughout.

As to `C=CCc1ccc(OC(=O)/C=C/c2ccccc2)c(-c2cc(CC=C)ccc2O[C@@H]2O[C@H](CO)[C@@H](O)[C@H](O)[C@H]2O)c1`, the Activity in data set [1] was 50.3%; in data set [2] it was -10.1%.

Turning to `C=CC(=O)c1ccc(O[C@@H]2O[C@H](CO)[C@@H](O)[C@H](O)[C@H]2O)c(-c2cc(C(O)C=C)ccc2O)c1` (some centres undefined), the Retention_time in data set [3] was 10.88 min. Besides, the Drug metabolism entry in data set [4] is listed as “Metabolite_Detected”.

`C=CCc1ccc(O[C@@H]2O[C@H](CO)[C@@H](O)[C@H](O)[C@H]2O)c(-c2cc(CC=C)ccc2OS(=O)(=O)O)c1` displayed a Retention_time in data set [3] of 8.17 min. For the same compound, in data set [5], the Drug metabolism entry is “Metabolite_Detected”.

The compound `C=CC(O)c1ccc(O[C@@H]2O[C@H](CO)[C@@H](O)[C@H](O)[C@H]2O)c(-c2cc(C(O)CC)ccc2OS(=O)(=O)O)c1` (some centres undefined) returned a Retention_time in data set [3] of 7.39 min. Moreover, in data set [4], the Drug metabolism entry is “Metabolite_Detected”.

Regarding `C=CCc1ccc(O)c(-c2cc(CC=C)ccc2O[C@@H]2O[C@H](COC(C)=O)[C@@H](OC(C)=O)[C@H](OC(C)=O)[C@H]2OC(C)=O)c1`, the Activity in data set [1] is -0.58%; in data set [2], -2.09%.

With `C=CCc1ccc(O)c(-c2cc(CC=C)ccc2OC(=O)C=C)c1`, the Activity in data set [1] came to 1.31%; in data set [2] it was 2.93%.

For `C=CC(O)c1ccc(O[C@@H]2O[C@H](CO)[C@@H](O)[C@H](O)[C@H]2O)c(-c2cc(CCC)ccc2OS(=O)(=O)O)c1` (some centres undefined), the Retention_time in data set [3] amounted to 6.91 min. For the same compound, in data set [5], the Drug metabolism result was “Metabolite_Detected”.

Turning to `C=CCc1ccc(OC(=O)c2ccccc2)c(-c2cc(CC=C)ccc2O[C@@H]2O[C@H](CO)[C@@H](O)[C@H](O)[C@H]2O)c1`, the results for the Activity in data set [1] and in data set [2] were 13.2% and -5.71%, respectively.

Regarding `C=CCc1ccc(OC(C)=O)c(-c2cc(CC=C)ccc2OC(C)=O)c1`, the figures for the Activity in data set [1] and in data set [2] were -1.86% and -2.52%, respectively.

As to `C=CCc1ccc(OC(=O)c2ccccc2)c(-c2cc(CC=C)ccc2OC(=O)c2ccccc2)c1`, the results for the Activity in data set [1] and in data set [2] were -5.93% and -1.72%, respectively.

With `C=CCc1ccc(O)c(-c2cc(CC=C)ccc2OC(=O)/C=C/c2ccccc2)c1`, the Activity in data set [1] worked out at 56.8%; in data set [2], 25.6%.

Regarding `C=CC(O)c1ccc(O)c(-c2cc(CCC)ccc2OS(=O)(=O)O)c1` (centres undefined), the Retention_time in data set [3] was 7.55 min. Moreover, in data set [5], the Drug metabolism result was “Metabolite_Detected”.
